According to ChEMBL document CHEMBL1138024, “Aryl urea analogs with broad-spectrum antibacterial activity” (Bioorg Med Chem Lett, 2004):
Converted amounts (≈) assume the structure as drawn.

Legend:
Type in all cases: functional
Staphylococcus aureus [1] = test: In vitro antibacterial activity against Staphylococcus aureus; value ranges from 6-12 uM
Staphylococcus aureus [2] = test: In vitro antibacterial activity against Staphylococcus aureus; value ranges from 12-25 uM
Staphylococcus aureus [3] = test: In vitro antibacterial activity against Staphylococcus aureus
Staphylococcus aureus [4] = test: In vitro antibacterial activity against Staphylococcus aureus; value ranges from 3-6 uM
Staphylococcus aureus [5] = test: In vitro antibacterial activity against Staphylococcus aureus; value ranges from 25-50 uM
Escherichia coli [6] = test: Minimum inhibitory concentration against Escherichia coli ATCC 25922; value ranges from 12-25 uM
Enterococcus faecium = test: Minimum inhibitory concentration against Enterococcus faecium ATCC 6569
Klebsiella pneumoniae [7] = test: Minimum inhibitory concentration against Klebsiella pneumoniae ATCC 13383; value ranges from 6-12 uM
Streptococcus pyogenes [8] = test: Minimum inhibitory concentration against Streptococcus pyogenes ATCC 49399; value ranges from 6-12 uM
Proteus vulgaris = test: Minimum inhibitory concentration against Proteus vulgaris ATCC 8427; value ranges from 12-25 uM
Pseudomonas aeruginosa = test: Minimum inhibitory concentration against Pseudomonas aeruginosa ATCC 25416
Staphylococcus aureus [9] = test: Minimum inhibitory concentration against Staphylococcus aureus ATCC 13709 (+4% BSA); value ranges from 25-50 uM
Procedure, shortened: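 Same microdilution MIC against S. aureus ATCC 13709, but with 4% bovine serum albumin in the wells. Compound in 0.5% DMSO in water, inoculum about 10³–10⁴ CFU/well, duplicates. Growth was read as A595 after 20–24 h at 37°C against a compound-free control. MIC is reported as the range between full inhibition and viable growth.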

Enterococcus faecalis [10] = test: Minimum inhibitory concentration against Enterococcus faecalis ATCC 29212; value ranges from 6-12 uM
Staphylococcus aureus [11] = test: Minimum inhibitory concentration against Staphylococcus aureus ATCC 13709; value ranges from 3-6 uM
Staphylococcus aureus [12] = test: In vitro antibacterial activity against Staphylococcus aureus; value ranges from 50-100 uM
Streptococcus pyogenes [13] = test: Minimum inhibitory concentration against Streptococcus pyogenes ATCC 49399; value ranges from 3-6 uM
Mus musculus [14] = test: In vivo antibacterial activity (Staphylococcus aureus) in a lethal murine model at a dose of 4.6 mg/kg; activity expressed as no. of mice alive/total tested; 3/10
Mus musculus [15] = test: In vivo antibacterial activity (Staphylococcus aureus) in a lethal murine model at a dose of 18.8 mg/kg; activity expressed as no. of mice alive/total tested; 6/10
Klebsiella pneumoniae [16] = test: Minimum inhibitory concentration against Klebsiella pneumoniae ATCC 13383; value ranges from 3-6 uM
Enterococcus faecalis [17] = test: Minimum inhibitory concentration against Enterococcus faecalis ATCC 29212; value ranges from 3-6 uM
Mus musculus [18] = test: In vivo antibacterial activity (Staphylococcus aureus) in a lethal murine model at a dose of 37.6 mg/kg; activity expressed as no. of mice alive/total tested; 6/10
Mus musculus [19] = test: In vivo antibacterial activity (Staphylococcus aureus) in a lethal murine model at a dose of 75 mg/kg; activity expressed as no. of mice alive/total tested; 7/10
Mus musculus [20] = test: In vivo antibacterial activity (Staphylococcus aureus) in a lethal murine model at a dose of 9.4 mg/kg; activity expressed as no. of mice alive/total tested; 4/10
Mus musculus [21] = test: In vivo antibacterial activity (Staphylococcus aureus) in a lethal murine model at a dose of 150 mg/kg; activity expressed as no. of mice alive/total tested; 4/10
Huh-7 = test: Cytotoxic concentration against Huh7 cells at 48 hours in MTT assay; conditions: Homo sapiens, Huh-7, 48 h
Staphylococcus aureus [22] = test: Minimum inhibitory concentration against Staphylococcus aureus ATCC 13709 (+4% BSA); value ranges from 3-6 uM
Klebsiella pneumoniae [23] = test: Minimum inhibitory concentration against Klebsiella pneumoniae ATCC 13383
Streptococcus pyogenes [24] = test: Minimum inhibitory concentration against Streptococcus pyogenes ATCC 49399; value ranges from 1.5-3 uM
Escherichia coli [25] = test: Minimum inhibitory concentration against Escherichia coli ATCC 25922
Mus musculus [26] = test: In vivo antibacterial activity (Staphylococcus aureus) in a lethal murine model at a dose of 2 mg/kg; activity expressed as no. of mice alive/total tested; 10/10

## FC(F)(F)c1ccc(N/C(S)=N/CCCNCc2cc(Br)cc(Br)c2)cc1
Staphylococcus aureus [1]
  MIC: 12 µM (≈ 6.3 µg/mL)

## S=C(NCCCNCc1cc(Br)cc(Br)c1)Nc1ccc(I)cc1
Staphylococcus aureus [2]
  MIC: 25 µM (≈ 14.6 µg/mL)

## CN(CCCNC(=O)Nc1ccc(C(F)(F)F)cc1)Cc1cc(Br)cc(Br)c1
Staphylococcus aureus [3]
  MIC: > 100 µM

## CCOc1ccc(Br)cc1CNCCCNC(=O)Nc1ccc(C(F)(F)F)cc1
Staphylococcus aureus [1]
  MIC: 12 µM (≈ 5.69 µg/mL)

## S=C(NCCCNCc1cc(Br)cc(Br)c1)Nc1ccc(Cl)c(Cl)c1
Staphylococcus aureus [4]
  MIC: 6 µM (≈ 3.16 µg/mL)

## O=C(NCCCNCc1cccc(-c2ccccc2)c1)Nc1ccc(C(F)(F)F)cc1
Staphylococcus aureus [1]
  MIC: 12 µM (≈ 5.13 µg/mL)

## COc1cccc(N/C(S)=N/CCCNCc2cc(Br)cc(Br)c2)c1
Staphylococcus aureus [5]
  MIC: 50 µM (≈ 24.4 µg/mL)

## O=C(NCCCNCc1ccccc1OC(F)(F)F)Nc1ccc(C(F)(F)F)cc1
Staphylococcus aureus [2]
  MIC: 25 µM (≈ 10.9 µg/mL)

## O=C(NCCCNCc1cc(Br)cc(Br)c1)Nc1ccc(Cl)cc1
Staphylococcus aureus [1]
  MIC: 12 µM (≈ 5.71 µg/mL)

## Fc1ccc(N/C(S)=N/CCCNCc2cc(Br)cc(Br)c2)cc1
Staphylococcus aureus [2]
  MIC: 25 µM (≈ 11.9 µg/mL)

## O=C(NCCCNCc1ccc(Cl)c(Cl)c1)Nc1ccc(C(F)(F)F)cc1
Staphylococcus aureus [4]
  MIC: 6 µM (≈ 2.52 µg/mL)

## O=C(NCCCNCc1cc(Br)cc(Br)c1)Nc1ccc(C(F)(F)F)cc1
Staphylococcus aureus [4]
  MIC: 6 µM (≈ 3.05 µg/mL)
Escherichia coli [6]
  MIC: 25 µM (≈ 12.7 µg/mL)
Enterococcus faecium
  MIC: > 100 µM
Klebsiella pneumoniae [7]
  MIC: 12 µM (≈ 6.11 µg/mL)
Streptococcus pyogenes [8]
  MIC: 12 µM (≈ 6.11 µg/mL)
Proteus vulgaris
  MIC: 25 µM (≈ 12.7 µg/mL)
Pseudomonas aeruginosa
  MIC: > 100 µM
Staphylococcus aureus [9]
  MIC: 50 µM (≈ 25.5 µg/mL)
Enterococcus faecalis [10]
  MIC: 12 µM (≈ 6.11 µg/mL)
Staphylococcus aureus [11]
  MIC: 6 µM (≈ 3.05 µg/mL)

## FC(F)(F)c1cccc(N/C(S)=N/CCCNCc2cc(Br)cc(Br)c2)c1
Staphylococcus aureus [1]
  MIC: 12 µM (≈ 6.3 µg/mL)

## COc1ccc(-c2ccc(CNCCCNC(=O)Nc3ccc(C(F)(F)F)cc3)cc2)cc1
Staphylococcus aureus [4]
  MIC: 6 µM (≈ 2.74 µg/mL)

## COc1ccc(N/C(S)=N/CCCNCc2cc(Br)cc(Br)c2)cc1
Staphylococcus aureus [5]
  MIC: 50 µM (≈ 24.4 µg/mL)

## S=C(NCCCNCc1cc(Br)cc(Br)c1)Nc1cccc(Br)c1
Staphylococcus aureus [1]
  MIC: 12 µM (≈ 6.43 µg/mL)

## O=C(NCCCNCc1cc(Br)cc(Br)c1)Nc1ccc(Cl)c(Cl)c1
Staphylococcus aureus [4]
  MIC: 6 µM (≈ 3.06 µg/mL)

## O=C(NCCCNCc1cc(F)cc(F)c1)Nc1ccc(C(F)(F)F)cc1
Staphylococcus aureus [12]
  MIC: 100 µM (≈ 38.7 µg/mL)

## COc1ccccc1-c1ccc(CNCCCNC(=O)Nc2ccc(C(F)(F)F)cc2)cc1
Staphylococcus aureus [1]
  MIC: 12 µM (≈ 5.49 µg/mL)

## CC(=O)Nc1ccc(CNCCCNC(=O)Nc2ccc(C(F)(F)F)cc2)cc1
Staphylococcus aureus [3]
  MIC: > 100 µM

## S=C(NCCCNCc1cc(Br)cc(Br)c1)Nc1cccc(Cl)c1
Staphylococcus aureus [1]
  MIC: 12 µM (≈ 5.9 µg/mL)

## Fc1cccc(N/C(S)=N/CCCNCc2cc(Br)cc(Br)c2)c1
Staphylococcus aureus [2]
  MIC: 25 µM (≈ 11.9 µg/mL)

## CN(CCCNC(=O)Nc1ccc(C(F)(F)F)cc1)CCCOc1ccc(Br)cc1Br
Streptococcus pyogenes [13]
  MIC: 6 µM (≈ 3.4 µg/mL)
Mus musculus [14]
  No. of animals alive: 3
Escherichia coli [6]
  MIC: 25 µM (≈ 14.2 µg/mL)
Enterococcus faecium
  MIC: > 100 µM
Mus musculus [15]
  No. of animals alive: 6
Klebsiella pneumoniae [16]
  MIC: 6 µM (≈ 3.4 µg/mL)
Enterococcus faecalis [17]
  MIC: 6 µM (≈ 3.4 µg/mL)
Proteus vulgaris
  MIC: 25 µM (≈ 14.2 µg/mL)
Pseudomonas aeruginosa
  MIC: > 100 µM
Mus musculus [18]
  No. of animals alive: 6
Staphylococcus aureus [1]
  MIC: 12 µM (≈ 6.81 µg/mL)
Mus musculus [19]
  No. of animals alive: 7
Mus musculus [20]
  No. of animals alive: 4
Staphylococcus aureus [9]
  MIC: 50 µM (≈ 28.4 µg/mL)
Mus musculus [21]
  No. of animals alive: 4
Huh-7
  CC50: > 100 µM
Staphylococcus aureus [11]
  MIC: 6 µM (≈ 3.4 µg/mL)

## Cc1ccc(N/C(S)=N/CCCNCc2cc(Br)cc(Br)c2)cc1
Staphylococcus aureus [2]
  MIC: 25 µM (≈ 11.8 µg/mL)

## S=C(NCCCNCc1cc(Br)cc(Br)c1)Nc1ccc(Cl)cc1
Staphylococcus aureus [1]
  MIC: 12 µM (≈ 5.9 µg/mL)

## O=C(NCCCNCc1ccc(OC(F)(F)F)cc1)Nc1ccc(C(F)(F)F)cc1
Staphylococcus aureus [4]
  MIC: 6 µM (≈ 2.61 µg/mL)

## S=C(NCCCNCc1cc(Br)cc(Br)c1)Nc1ccccc1Cl
Staphylococcus aureus [2]
  MIC: 25 µM (≈ 12.3 µg/mL)

## COc1ccccc1/N=C(\S)NCCCNCc1cc(Br)cc(Br)c1
Staphylococcus aureus [3]
  MIC: > 100 µM

## O=C(NCCCNCc1cc(Br)cc(Br)c1)Nc1ccc(OC(F)(F)F)cc1
Staphylococcus aureus [1]
  MIC: 12 µM (≈ 6.3 µg/mL)

## O=C(NCCCNCc1cc(C(F)(F)F)cc(C(F)(F)F)c1)Nc1ccc(C(F)(F)F)cc1
Staphylococcus aureus [12]
  MIC: 100 µM (≈ 48.7 µg/mL)

## COc1cc(CNCCCNC(=O)Nc2ccc(C(F)(F)F)cc2)cc(OC)c1
Staphylococcus aureus [12]
  MIC: 100 µM (≈ 41.1 µg/mL)

## O=C(NCCCNCCCOc1ccc(Br)cc1Br)Nc1ccc(C(F)(F)F)cc1
Staphylococcus aureus [4]
  MIC: 6 µM (≈ 3.32 µg/mL)

## CN(C)c1ccc(CNCCCNC(=O)Nc2ccc(C(F)(F)F)cc2)cc1
Staphylococcus aureus [2]
  MIC: 25 µM (≈ 9.86 µg/mL)

## O=[N+]([O-])c1ccc(N/C(S)=N/CCCNCc2cc(Br)cc(Br)c2)cc1
Staphylococcus aureus [2]
  MIC: 25 µM (≈ 12.6 µg/mL)

## S=C(NCCCNCc1cc(Br)cc(Br)c1)Nc1ccc(Br)cc1
Staphylococcus aureus [2]
  MIC: 25 µM (≈ 13.4 µg/mL)

## O=C(NCCCNCc1cc(Cl)cc(Cl)c1)Nc1ccc(C(F)(F)F)cc1
Staphylococcus aureus [1]
  MIC: 12 µM (≈ 5.04 µg/mL)

## N#Cc1ccc(NC(=S)NCCCNCc2cc(Br)cc(Br)c2)cc1
Staphylococcus aureus [5]
  MIC: 50 µM (≈ 24.1 µg/mL)

## O=C(NCCCNCc1ccccc1)Nc1ccc(C(F)(F)F)cc1
Staphylococcus aureus [12]
  MIC: 100 µM (≈ 35.1 µg/mL)

## O=C(NCCCNCc1cc(Br)cc(Br)c1)Nc1cccc(C(F)(F)F)c1
Staphylococcus aureus [1]
  MIC: 12 µM (≈ 6.11 µg/mL)

## Fc1ccccc1/N=C(\S)NCCCNCc1cc(Br)cc(Br)c1
Staphylococcus aureus [5]
  MIC: 50 µM (≈ 23.8 µg/mL)

## O=C(NCCCNCc1cc(Br)cc(Br)c1O)Nc1ccc(C(F)(F)F)cc1
Staphylococcus aureus [3]
  MIC: > 100 µM

## CC(=O)NCC1CN(c2ccc(N3CCOCC3)c(F)c2)C(=O)O1 (single isomer, unassigned) [LINEZOLID]
Staphylococcus aureus [22]
  MIC: 6 µM (≈ 2.02 µg/mL)
Staphylococcus aureus [4]
  MIC: 6 µM (≈ 2.02 µg/mL)
Enterococcus faecium
  MIC: > 100 µM
Klebsiella pneumoniae [23]
  MIC: > 100 µM
Streptococcus pyogenes [24]
  MIC: 3 µM (≈ 1.01 µg/mL)
Enterococcus faecalis [17]
  MIC: 6 µM (≈ 2.02 µg/mL)
Proteus vulgaris
  MIC: 25 µM (≈ 8.43 µg/mL)
Pseudomonas aeruginosa
  MIC: > 100 µM
Escherichia coli [25]
  MIC: > 100 µM
Staphylococcus aureus [11]
  MIC: 6 µM (≈ 2.02 µg/mL)

## CN[C@H](CC(C)C)C(=O)N[C@H]1C(=O)N[C@@H](CC(N)=O)C(=O)N[C@H]2C(=O)N[C@H]3C(=O)N[C@H](C(=O)N[C@H](C(=O)O)c4cc(O)cc(O)c4-c4cc3ccc4O)[C@H](O)c3ccc(c(Cl)c3)Oc3cc2cc(c3O[C@@H]2O[C@H](CO)[C@@H](O)[C@H](O)[C@H]2O[C@H]2C[C@](C)(N)[C@H](O)[C@H](C)O2)Oc2ccc(cc2Cl)[C@H]1O [VANCOMYCIN]
Mus musculus [26]
  No. of animals alive: 10
